Measured values as given in ChEMBL document CHEMBL5329164, “Design, synthesis, and evaluation of BTK-targeting PROTACs with optimized bioavailability in vitro and in vivo” (RSC Med Chem, 2023).
Each block holds one compound with its values, some of them ahead of it.

Assays:
[1] = target: T1, Protein cereblon/Tyrosine-protein kinase BTK (Homo sapiens) (UniProt Q06187+Q96SW2); assay: PROTAC activity at CRBN/ BTK in human Ramos cells assessed as induction of BTK degradation at 100 nM incubated for 24 hrs by immunoblot analysis relative to control; type: cell-based
T1 sequence (Q06187 2-659 limits assumed): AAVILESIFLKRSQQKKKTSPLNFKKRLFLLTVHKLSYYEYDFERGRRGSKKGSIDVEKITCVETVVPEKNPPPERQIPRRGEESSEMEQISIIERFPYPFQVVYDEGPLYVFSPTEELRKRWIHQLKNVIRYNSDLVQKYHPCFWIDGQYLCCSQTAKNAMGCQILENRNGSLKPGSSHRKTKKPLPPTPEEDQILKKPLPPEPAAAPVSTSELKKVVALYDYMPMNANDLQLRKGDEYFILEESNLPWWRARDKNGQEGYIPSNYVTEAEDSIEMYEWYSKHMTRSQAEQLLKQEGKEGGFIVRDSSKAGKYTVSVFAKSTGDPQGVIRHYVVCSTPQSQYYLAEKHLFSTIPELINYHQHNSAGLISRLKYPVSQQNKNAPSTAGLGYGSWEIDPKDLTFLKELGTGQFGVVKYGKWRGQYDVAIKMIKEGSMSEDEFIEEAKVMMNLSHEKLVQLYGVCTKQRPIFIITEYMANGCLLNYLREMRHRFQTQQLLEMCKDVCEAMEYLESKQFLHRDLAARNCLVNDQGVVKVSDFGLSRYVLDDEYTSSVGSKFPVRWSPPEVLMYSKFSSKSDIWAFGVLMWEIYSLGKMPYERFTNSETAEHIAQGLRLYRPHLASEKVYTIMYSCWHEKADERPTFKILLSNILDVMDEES
T1 sequence (Q96SW2 whole entry partner): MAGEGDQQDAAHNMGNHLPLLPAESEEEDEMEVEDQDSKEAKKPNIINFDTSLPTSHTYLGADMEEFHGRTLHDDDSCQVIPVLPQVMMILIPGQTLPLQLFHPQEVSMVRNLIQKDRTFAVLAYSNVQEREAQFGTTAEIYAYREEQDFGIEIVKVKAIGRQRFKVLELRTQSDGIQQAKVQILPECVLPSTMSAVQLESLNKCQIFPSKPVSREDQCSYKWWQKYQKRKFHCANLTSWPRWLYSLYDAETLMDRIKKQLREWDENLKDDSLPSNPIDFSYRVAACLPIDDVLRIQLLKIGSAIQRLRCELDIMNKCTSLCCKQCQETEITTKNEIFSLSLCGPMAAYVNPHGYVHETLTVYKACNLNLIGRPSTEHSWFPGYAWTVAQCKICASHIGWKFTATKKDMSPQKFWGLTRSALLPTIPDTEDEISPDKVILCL
In short: (§1)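 Ramos cells in supplemented RPMI 1640 were plated at 3×10^5 cells/well and treated with compound for 24 h. Lysates in SDS sample buffer were heated at 100 °C for 15 min and run on 10% SDS-PAGE, then transferred to PVDF. Membranes were probed overnight at 4 °C for BTK, GSPT1 and β-actin.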

[2] = target: T1, Protein cereblon/Tyrosine-protein kinase BTK (Homo sapiens); assay: PROTAC activity at CRBN/ BTK in human Ramos cells assessed as induction of BTK degradation at 300 nM incubated for 24 hrs by immunoblot analysis relative to control; type: cell-based; in short: as §1
[3] = target: T1, Protein cereblon/Tyrosine-protein kinase BTK (Homo sapiens); assay: PROTAC activity at CRBN/ BTK in human Ramos cells assessed as induction of BTK degradation at 500 nM incubated for 24 hrs by immunoblot analysis relative to control; type: cell-based; in short: as §1
[4] = target: T1, Protein cereblon/Tyrosine-protein kinase BTK (Homo sapiens); assay: PROTAC activity at CRBN/ BTK in human Ramos cells assessed as induction of BTK degradation at 250 nM incubated for 24 hrs by immunoblot analysis relative to control; type: cell-based; in short: as §1
[5] = Solubility in DMSO:Cremophor EL:1xPBS mixture at 10 mg/ml incubated for 7 days; type: physicochemical; conditions: 168 h, time 7 day
[6] = Solubility in DMSO:Cremophor EL:1xPBS mixture at 10 mg/ml; type: physicochemical
[7] = Oral bioavailability in BALB/c mouse at 5 mg/kg measured for 24 hrs by LCMS analysis; type: ADME, organism-based; conditions: in vivo
In short: (§2)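 Male Balb/c mice, 9 per group, dosed intragastrically at 5 mg/kg; the same compounds were also given iv at 2 mg/kg. Blood was drawn into EDTA-K2 tubes at 0.25, 0.5, 1, 2, 4, 6, 8 and 24 h. Plasma proteins were precipitated with acetonitrile containing tolbutamide. Quantification was by LC-MS on a C18 column with a formic acid water/acetonitrile gradient.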

[8] = Half life in BALB/c mouse at 2 mg/kg, iv measured for 24 hrs by LCMS analysis; type: ADME, organism-based; conditions: in vivo
In short: (§3)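 Male Balb/c mice, 9 per group, dosed intravenously at 2 mg/kg. Blood was drawn into EDTA-K2 tubes at 0.083, 0.25, 0.5, 1, 2, 4, 6, 8 and 24 h. Plasma was separated by centrifugation at 2000 g for 10 min and precipitated with acetonitrile containing tolbutamide internal standard. Analysis was by LC-MS on a polar C18 column with a water/acetonitrile 0.1% formic acid gradient.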

[9] = Stability in monkey liver microsomes assessed as half life at 1 uM preincubated for 10 mins followed by reaction initiation measured upto 60 mins in presence of NADPH; type: ADME, Macaca mulatta, Microsome; conditions: rhesus monkey, time < 70 min
In short: (§4)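 Compound at 1 μM final was incubated with 0.5 mg/mL mouse, rat, dog, monkey or human liver microsomes in 100 mM PBS, pH 7.4, with 1 mM NADPH at 37 °C after a 10 min preincubation. Reactions were stopped at 0, 5, 15, 30 and 60 min with ice-cold acetonitrile containing tolbutamide. Supernatants were taken for bioanalysis.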

[10] = Stability in human liver microsomes assessed as half life at 1 uM preincubated for 10 mins followed by reaction initiation measured upto 60 mins in presence of NADPH; type: ADME, Microsome; conditions: time < 70 min; in short: as §4
[11] = Apparent permeability across apical to basal side in MDCK-II cells at 10 uM measured for 120 mins by LC-MS/MS analysis; type: ADME, cell-based, Canis lupus familiaris; conditions: dog
In short: (§5)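 MDCK monolayers were grown on Transwell inserts (5 x 10^4 cells/cm²) and used at day 5. Compound at 10 μM in HBSS with 10 mM Hepes, pH 7.40, was dosed apically or basolaterally and incubated at 37±1 °C. Lucifer yellow passage below 1% confirmed monolayer integrity.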

[12] = Tmax in BALB/c mouse at 5 mg/kg, po measured for 24 hrs by LCMS analysis; type: ADME, organism-based; conditions: in vivo; in short: as §2
[13] = Apparent permeability across apical to basal side in MDCK-II cells assessed as compound recovery at 10 uM measured for 120 mins by LC-MS/MS analysis; type: ADME, cell-based, Canis lupus familiaris; conditions: dog, read-out: Drug recovery
In short: as §5, with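 “°C. Receiver and donor samples were taken at 120 min and quantified by LC-MS/MS against an internal standard.” for “°C.”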

[14] = Stability in rat liver microsomes assessed as intrinsic clearance measured per mg protein at 1 uM preincubated for 10 mins followed by reaction initiation measured upto 60 mins in presence of NADPH; type: ADME, Microsome; conditions: time < 70 min, read-out: CLH; in short: as §4
[15] = Apparent permeability across basal to apical side in MDCK-II cells at 10 uM measured for 120 mins by LC-MS/MS analysis; type: ADME, cell-based, Canis lupus familiaris; conditions: dog; in short: as §5
[16] = Stability in rat liver microsomes assessed as half life at 1 uM preincubated for 10 mins followed by reaction initiation measured upto 60 mins in presence of NADPH; type: ADME, Microsome; conditions: time < 70 min; in short: as §4
[17] = Half life in BALB/c mouse at 5 mg/kg, po measured for 24 hrs by LCMS analysis; type: ADME, organism-based; conditions: in vivo; in short: as §2
[18] = Stability in dog liver microsomes assessed as half life at 1 uM preincubated for 10 mins followed by reaction initiation measured upto 60 mins in presence of NADPH; type: ADME, Canis lupus familiaris, Microsome; conditions: time < 70 min; in short: as §4
[19] = Stability in human liver microsomes assessed as intrinsic clearance measured per mg protein at 1 uM preincubated for 10 mins followed by reaction initiation measured upto 60 mins in presence of NADPH; type: ADME, Microsome; conditions: time < 70 min, read-out: CLH; in short: as §4
[20] = Stability in mouse liver microsomes assessed as half life at 1 uM preincubated for 10 mins followed by reaction initiation measured upto 60 mins in presence of NADPH; type: ADME, Microsome; conditions: time < 70 min; in short: as §4
[21] = Apparent permeability across basal to apical side in MDCK-II cells assessed as compound recovery at 10 uM measured for 120 mins by LC-MS/MS analysis; type: ADME, cell-based, Canis lupus familiaris; conditions: dog, read-out: Drug recovery
In short: as §5, with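 “°C. Receiver and donor samples were taken at 120 min and quantified by LC-MS/MS against an internal standard.” for “°C.”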

[22] = Stability in mouse liver microsomes assessed as intrinsic clearance measured per mg protein at 1 uM preincubated for 10 mins followed by reaction initiation measured upto 60 mins in presence of NADPH; type: ADME, Microsome; conditions: time < 70 min, read-out: CLH; in short: as §4
[23] = Stability in dog liver microsomes assessed as intrinsic clearance measured per mg protein at 1 uM preincubated for 10 mins followed by reaction initiation measured upto 60 mins in presence of NADPH; type: ADME, Canis lupus familiaris, Microsome; conditions: time < 70 min, read-out: CLH; in short: as §4
[24] = AUClast in BALB/c mouse at 2 mg/kg, iv measured for 24 hrs by LCMS analysis; type: ADME, organism-based; parameters: time 24 hrs, dose 2 mg/kg, route iv; conditions: in vivo; in short: as §3
[25] = Apparent volume of distribution in BALB/c mouse at 2 mg/kg, iv measured for 24 hrs by LCMS analysis; type: ADME, organism-based; conditions: in vivo, read-out: Vz; in short: as §3
[26] = Clearance in BALB/c mouse at 2 mg/kg, iv measured for 24 hrs by LCMS analysis; type: ADME, organism-based; conditions: in vivo; in short: as §3
[27] = AUClast in BALB/c mouse at 5 mg/kg, po measured for 24 hrs by LCMS analysis; type: ADME, organism-based; parameters: dose 5 mg/kg, time 24 hrs, route po; conditions: in vivo; in short: as §2
[28] = Cmax in BALB/c mouse at 5 mg/kg, po measured for 24 hrs by LCMS analysis; type: ADME, organism-based; parameters: dose 5 mg/kg, time 24 hrs, route po; conditions: in vivo; in short: as §2
[29] = Stability in monkey liver microsomes assessed as intrinsic clearance measured per mg protein at 1 uM preincubated for 10 mins followed by reaction initiation measured upto 60 mins in presence of NADPH; type: ADME, Macaca mulatta, Microsome; conditions: rhesus monkey, time < 70 min, read-out: CLH; in short: as §4

- Activity [1]: 18.2%
- Activity [2]: 20.1%
Compound: Nc1ncnc2c1c(-c1ccc(Oc3ccccc3)cc1)nn2[C@@H]1CCCN(C(=O)c2ccc(Nc3ccc4c(c3)C(=O)N(C3CCC(=O)NC3=O)C4=O)cc2)C1 (stereo not given in full)

- Activity [1]: 78.4%
- Activity [2]: 79.7%
Compound: Nc1ncnc2c1c(-c1ccc(Oc3ccccc3)cc1)nn2[C@@H]1CCCN(C(=O)N2CCN(c3ccc4c(c3)C(=O)N(C3CCC(=O)NC3=O)C4=O)CC2)C1 (stereo not given in full)

- Activity [1]: 6.9%
- Activity [2]: 12%
Compound: Nc1ncnc2c1c(-c1ccc(Oc3ccccc3)cc1)nn2[C@@H]1CCCN(C(=O)c2ccc(Nc3ccc4c(c3)CN(C3CCC(=O)NC3=O)C4=O)cc2)C1 (stereo not given in full)

- Activity [1]: 23.1%
- Activity [2]: 24.5%
Compound: Nc1ncnc2c1c(-c1ccc(Oc3ccccc3)cc1)nn2[C@@H]1CCCN(C(=O)N2CC3(C2)CN(c2ccc4c(c2)C(=O)N(C2CCC(=O)NC2=O)C4=O)C3)C1 (stereo not given in full)

- Activity [3]: 38.8%
- Activity [4]: 38.4%
Compound: Nc1ncnc2c1c(-c1ccc(Oc3ccccc3)cc1)nn2[C@@H]1CCCN(C(=O)c2ccc(-c3ccc(Nc4ccc5c(c4)C(=O)N(C4CCC(=O)NC4=O)C5=O)cc3)cc2)C1 (stereo not given in full)

Compound: C=CC(=O)N1CCC[C@@H](n2nc(-c3ccc(Oc4ccccc4)cc3)c3c(N)ncnc32)C1 [IBRUTINIB]
- solubility [5]: Insoluble
- solubility [6]: Soluble

- bioavailability [7]: 2.23%
- half-life [8]: 309 min
- half-life at 1 µM [9]: 10 min
- half-life at 1 µM [10]: 14.4 min
- Papp A→B at 2 h, 10 µM [11]: 0.001 ×10⁻⁶ cm/s
- Tmax [12]: 30 min
- recovery at 2 h, 10 µM [13]: 107%
- microsomal CLint at 1 µM [14]: 95 µL/min/mg
- Papp B→A at 2 h, 10 µM [15]: 0.071 ×10⁻⁶ cm/s
- half-life at 1 µM [16]: 14.6 min
- half-life [17]: 68.4 min
- half-life at 1 µM [18]: 23 min
- microsomal CLint at 1 µM [19]: 96.2 µL/min/mg
- half-life at 1 µM [20]: 12.1 min
- recovery at 2 h, 10 µM [21]: 101%
- microsomal CLint at 1 µM [22]: 115 µL/min/mg
- microsomal CLint at 1 µM [23]: 60.3 µL/min/mg
- AUC(0-t) at 24 h [24]: 6400 ng·h/mL
- Vd [25]: 2.31 L/kg
- clearance [26]: 5.17 mL/min/kg
- AUC(0-t) at 24 h [27]: 357 ng·h/mL
- Cmax [28]: 364 ng/mL
- microsomal CLint at 1 µM [29]: 139 µL/min/mg
Compound: Nc1ncnc2c1c(-c1ccc(Oc3ccccc3)cc1)nn2[C@@H]1CCCN(C(=O)Cc2ccc(Nc3ccc4c(c3)CN(C3CCC(=O)NC3=O)C4=O)cc2)C1 (stereo not given in full)
